Results reported in PubChem BioAssay.
The source made the active and inactive calls.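 The calls were made as follows, unless noted: active = inhibition at or above 50% at 10 µM; inactive = inhibition below 50%.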

Tests used:
[1] = inhibitors of TNFa-induced NFkB p65 translocation, primary screen, imaging, HUVEC, MLSMR starter and 10KST1 sets (AID 438;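 active = inhibition above 20% together with a positive visual image hit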;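 also: compound added about 3h40 before a 20 min TNFalpha stimulation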;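 as to inhibition: signal is the nuclear over cytoplasmic p65 intensity ratio per well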); conditions: HUVEC TNFa-induced p65 nuclear translocation; cell count: measured here: nuclei count (cytotoxicity indicator), at 2.08 µM; inhibition: at 2 µM, stronger effect = higher value, 0% TNFa-plus-vehicle, 100% no-TNFa wells
[2] = reduction of polyQ htt aggregates in cells – imaging, exon1htt(103Q)mCFP cells, high-content imaging, primary screen (AID 483;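 active = visual image review flags a hit and inhibition of aggregation exceeds 20%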;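 also: compound exposure lasted 3 days before fixation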;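 as to nuclei count: percent of the per-plate median nuclei count of sample wells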); conditions: exon1htt(103Q)mCFP cell line, aggregate imaging, at 2 µM; inhibition of aggregation: stronger effect = higher value; nuclei count: measured here: cell count, toxicity
[3] = endothelial E-selectin expression blockers – imaging, HUVEC, immunofluorescence, MLSMR starter and 10KST1 sets, primary screen (AID 487;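 active = visually confirmed hit in the image check and inhibition above 20%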;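 as to inhibition: signal is fraction of cell area covered by stained E-selectin grains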;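 as to nuclei count: 100% = median nuclei count of all wells on the same plate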); conditions: HUVEC TNFalpha-induced E-selectin immunofluorescence imaging, at 2 µM; inhibition: stronger effect = higher value; nuclei count: measured here: cell number, toxicity
[4] = molecular target: Voltage-gated potassium channel subunit beta-2 (Rattus norvegicus) (UniProt P62483); assay: inhibitors of rat Kvbeta2 reductase activity – biochemical, NADPH fluorescence, primary screen (AID 622;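 active = fluorescence slope higher than the sample average by over 3 SD, cut at about -0.22 in these data, passing the limit was not always enough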;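 also: slope of raw intensity against log time taken from 70 to 1610 s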); conditions: recombinant KvBeta, 4-cyanobenzaldehyde reduction, at 10 µM, stronger effect = higher value
[5] = molecular target: Voltage-gated potassium channel subunit beta-2 (Rattus norvegicus) (UniProt P62483); assay: enhancers of rat Kvbeta2 NADPH turnover – biochemical, NADPH fluorescence, primary screen (AID 623;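 active = NADPH fluorescence slope more negative than the mean of all samples by about 3 SD, 99.7% confidence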;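 also: fluorescence intensity change per second fitted from 20 to 320 s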); conditions: Recombinant KvBeta, NADPH fluorescence decrease slope, 10 min; at 10 µM; stronger effect = lower value
[6] = molecular target: Alpha-2C adrenergic receptor (Homo sapiens) (UniProt P18825); assay: compounds altering alpha2C-coupled GIRK flux – cell-based, HEK293 alpha2C/GIRK1/2, thallium flux, primary screen (AID 624;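 active = fluorescence slope after compound addition differing from the mean of all screened samples at 99.7% confidence, in either direction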;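 also: slope of fluorescence ratio to pre-addition baseline per second over 15 to 24 s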); conditions: thallium flux BTC fluorescence, at 10 µM, actives lie on both sides
[7] = inhibitors of larval lipid processing in zebrafish, primary screen, whole organism, PED6 fluorescence, gall bladder and intestine (AID 686;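 active = a full or partial loss of lipid-probe fluorescence in the fish gall bladder, intestine or both, judged by eye; inactive = no fluorescence loss, or compound toxic to the fish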;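 also: larvae 5 to 7 days old with five fish per well; signal comes from phospholipase A2 cleavage of quenched PED6 carried via bile; overnight exposure to compound and PED6 before scoring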); conditions: Zebrafish larvae PED6 lipid processing, fluorescence scoring; screened at 20 µM (by protocol)
In short: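 system = live zebrafish larvae aged 5-7 days, whole organism | probe or stimulus = ingested quenched lipid PED6 at 100 nM | doses = 20 µM single dose | timing = overnight exposure | detection = fluorescence microscopy with visual scoring of gall bladder and intestine | read-out = visual per-well fluorescence inhibition score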

[8] = blockers of RIG-like receptor reporter activation – cell-based, Sendai virus stimulus, luciferase, 10K MLSCN set, TLR/RLR signaling modifier project, primary screen (AID 602276); conditions: HEK293 RL24 IRF3 luciferase reporter, at 10 µM, stronger effect = higher value;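 also: firefly luciferase from ISG56 promoter only with Renilla not read in this screen; 0% = Sendai virus plus DMSO and 100% = medium plus DMSO without virus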
[9] = TLR3 IRF3 reporter activation blockers – cell-based, poly I:C stimulus, luciferase, 10K MLSCN set, primary screen (AID 602277;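 active = inhibition of the reporter signal at or above 50%; inactive = inhibition below 50%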); conditions: HEK293-TLR3 RL24 IRF3 luciferase reporter, at 10 µM, stronger effect = higher value

Sequence of Voltage-gated potassium channel subunit beta-2 (Rattus norvegicus) (P62483 whole entry, looked up): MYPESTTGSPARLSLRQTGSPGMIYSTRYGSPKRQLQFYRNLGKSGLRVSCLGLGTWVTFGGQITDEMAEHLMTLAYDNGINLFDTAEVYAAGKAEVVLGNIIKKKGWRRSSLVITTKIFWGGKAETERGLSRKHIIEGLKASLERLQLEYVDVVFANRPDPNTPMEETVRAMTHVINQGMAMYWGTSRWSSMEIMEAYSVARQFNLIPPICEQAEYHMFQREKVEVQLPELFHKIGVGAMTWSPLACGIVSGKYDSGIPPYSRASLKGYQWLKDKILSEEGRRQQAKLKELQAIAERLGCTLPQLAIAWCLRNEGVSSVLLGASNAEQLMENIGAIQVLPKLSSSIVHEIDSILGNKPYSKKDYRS
Sequence of Alpha-2C adrenergic receptor (Homo sapiens) (P18825 whole entry, looked up): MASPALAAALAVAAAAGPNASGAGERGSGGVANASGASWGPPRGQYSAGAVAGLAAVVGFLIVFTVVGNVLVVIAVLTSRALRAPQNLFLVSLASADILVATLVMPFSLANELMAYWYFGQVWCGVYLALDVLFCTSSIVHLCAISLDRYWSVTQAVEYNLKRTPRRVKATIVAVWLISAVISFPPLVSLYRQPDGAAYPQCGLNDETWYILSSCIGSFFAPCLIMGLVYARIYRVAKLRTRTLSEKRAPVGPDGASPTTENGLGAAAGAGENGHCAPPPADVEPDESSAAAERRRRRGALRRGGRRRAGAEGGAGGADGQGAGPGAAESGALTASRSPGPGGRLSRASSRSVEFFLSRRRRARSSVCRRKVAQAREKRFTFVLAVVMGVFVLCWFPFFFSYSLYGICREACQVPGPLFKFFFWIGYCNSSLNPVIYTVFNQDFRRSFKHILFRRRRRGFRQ

Row | SMILES | cell count [1] | inhibition [1] | inhibition of aggregation [2] | nuclei count [2] [%] | inhibition [3] | nuclei count [3] [%] | fluorescence slope [4] | NADPH fluorescence slope [5] | slope [6] | outcome [7] | inhibition [8] | inhibition [9]
1 | Cc1ccc(Cn2c(SCC(N)=O)nc3c2c(=O)n(C)c(=O)n3C)cc1 | 582 | -6.2% (inactive) | 19.4% (inactive) | 88 | 29.5% (inactive) | 72.3 | -0.333 (inactive) | 1e-05 (inactive) | 0.00505 (inactive) | inactive | 0.352% (inactive) | 2.84% (inactive)
2 | COC(=O)c1ccccc1NC(=O)c1cnc2sccn2c1=O | 505 | -19.2% (inactive) | 14% (inactive) | 77.5 | 14.9% (inactive) | 98 | -0.369 (inactive) | -5.8e-05 (inactive) | 0.00479 (inactive) | inactive | 5.91% (inactive) | -1.07% (inactive)
3 | Cc1ccc(S(=O)(=O)N2CCCN(S(=O)(=O)C3CCS(=O)(=O)C3)CC2)cc1 (centres undefined) | 455 | 2.4% (inactive) | -22.7% (inactive) | 111 | -102% (inactive) | 129 | -0.366 (inactive) | -4.2e-05 (inactive) | 0.00596 (inactive) | inactive | 12.7% (inactive) | 14% (inactive)
4 | CCOC(=O)C1CCN(CC(=O)Nc2c(C(=O)OC)[nH]c3ccc(Cl)cc23)CC1 | 340 | 4.8% (inactive) | -27.5% (inactive) | 104 | -29.3% (inactive) | 107 | -0.383 (inactive) | -6.2e-05 (inactive) | 0.00328 (inactive) | inactive | 8.17% (inactive) | -16.2% (inactive)
5 | COc1ccc(CCN(Cc2cc3cccc(C)c3[nH]c2=O)C(=O)N2CCCC2)cc1OC | 207 | 2.1% (inactive) | 8.7% (inactive) | 94.8 | 11.6% (inactive) | 91.3 | -0.458 (inactive) | -8.2e-05 (inactive) | 0.00488 (inactive) | inactive | 10.3% (inactive) | 16.5% (inactive)
6 | Cc1ccc(F)cc1NC(=O)C1CCCN(c2ncccn2)C1 (centres undefined) | 692 | -7.8% (inactive) | -34.5% (inactive) | 117 | -56.9% (inactive) | 118 | -0.357 (inactive) | -1.9e-05 (inactive) | 0.00523 (inactive) | inactive | 7.51% (inactive) | 9.04% (inactive)
7 | CCCCc1c(O)nc(SCC(=O)Nc2ccc3c(c2)CCC3)[nH]c1=O | 569 | -18.3% (inactive) | -3% (inactive) | 75.8 | -5.9% (inactive) | 87.2 | -0.368 (inactive) | -6.1e-05 (inactive) | 0.00495 (inactive) | inactive | 10.6% (inactive) | 7.8% (inactive)
8 | O=C(c1nn2cccnc2c1Cl)N1CCN(c2ccccc2)CC1 | 344 | 3.6% (inactive) | -7.7% (inactive) | 80.1 | -45.6% (inactive) | 94.5 | -0.424 (inactive) | -2.5e-05 (inactive) | 0.00475 (inactive) | inactive | 11.4% (inactive) | 1.58% (inactive)
9 | O=C(Nc1cccnc1)c1cc2c(ccc3ccccc32)o1 | 489 | 8.1% (inactive) | -7.4% (inactive) | 104 | -160% (inactive) | 140 | -0.355 (inactive) | -4.5e-05 (inactive) | 0.00441 (inactive) | inactive | -38.2% (inactive) | -135% (inactive)
10 | O=C(CCCSc1nc2ccccc2s1)NC1=NCCS1 | 333 | -7.4% (inactive) | 10.8% (inactive) | 102 | -3.2% (inactive) | 102 | -0.409 (inactive) | -1.5e-05 (inactive) | 0.00541 (inactive) | inactive | 36% (inactive) | 60.9% (active)
11 | c1cncc(C2Nc3ccccc3-c3nc4ccccc4n32)c1 (centres undefined) | 428 | 21.8% (active) | 2.7% (inactive) | 93.3 | -151% (inactive) | 116 | -0.37 (inactive) | -5.6e-05 (inactive) | 0.00507 (inactive) | inactive | -7% (inactive) | -38.6% (inactive)
12 | COc1ccccc1OCc1nc2ccccc2[nH]1 | 391 | 1.3% (inactive) | 19.9% (inactive) | 101 | 29.8% (inactive) | 86.3 | -0.444 (inactive) | -7e-05 (inactive) | 0.0055 (inactive) | inactive | -14.3% (inactive) | -80.7% (inactive)
13 | CCOC(=O)c1nnc2ccnn2c1N | 529 | 6.8% (inactive) | -6.1% (inactive) | 108 | -120% (inactive) | 111 | -0.448 (inactive) | -0.000165 (inactive) | 0.00514 (inactive) | inactive | 8.28% (inactive) | 16.2% (inactive)
14 | CCCNC(=O)c1cc(-c2ccco2)on1 | 389 | -3.9% (inactive) | -4.1% (inactive) | 88.7 | -11.4% (inactive) | 98.4 | -0.39 (inactive) | -4.2e-05 (inactive) | 0.0057 (inactive) | inactive | -19% (inactive) | -154% (inactive)
15 | Cc1nc2ncnn2c(N2CCC(C(=O)NCC3CCCO3)CC2)c1Cc1ccccc1 (centres undefined) | 642 | -10.1% (inactive) | -26.5% (inactive) | 97 | -143% (inactive) | 112 | -0.407 (inactive) | -2.8e-05 (inactive) | 0.00509 (inactive) | inactive | 8.8% (inactive) | 19.2% (inactive)
16 | COc1ccc(COC(=O)c2n[nH]c3ccccc23)cc1F | 380 | 3.9% (inactive) | -16% (inactive) | 125 | -1.8% (inactive) | 107 | -0.444 (inactive) | -5.5e-05 (inactive) | 0.00618 (inactive) | inactive | -16.1% (inactive) | -49.8% (inactive)
17 | CC(C)C(CO)NC(=O)CC(=O)NC(CO)C(C)C (centres undefined) | 627 | -5.6% (inactive) | 4.9% (inactive) | 82.3 | 48.7% (inactive) | 35.5 | -0.392 (inactive) | -5.1e-05 (inactive) | 0.00488 (inactive) | inactive | 9.94% (inactive) | 12.2% (inactive)
18 | Cc1onc(-c2ccccc2)c1C(=O)NCc1cccnc1 | 272 | -15.4% (inactive) | -24.1% (inactive) | 120 | -22.8% (inactive) | 112 | -0.385 (inactive) | -6.1e-05 (inactive) | 0.00521 (inactive) | inactive | 6.6% (inactive) | 8.85% (inactive)
19 | Cc1ccc(C(=O)Nc2c(C(=O)N3CCOCC3)cnn2-c2ccccc2)cc1 | 354 | 5.4% (inactive) | -0.9% (inactive) | 102 | -6.5% (inactive) | 105 | -0.321 (inactive) | -3.7e-05 (inactive) | 0.00471 (inactive) | inactive | 14% (inactive) | 15.4% (inactive)
20 | O=C(CN1CCN(Cc2ccccc2)CC1)NCC1COc2ccccc2O1 (centres undefined) | 531 | -6.7% (inactive) | -7% (inactive) | 95.7 | -17.6% (inactive) | 94.9 | -0.356 (inactive) | -7.8e-05 (inactive) | 0.00497 (inactive) | inactive | 12.2% (inactive) | 98.2% (active)
21 | COc1ccccc1NC(=O)CSc1nnc(Cn2nnc(-c3ccccc3)n2)n1-c1ccccc1 | 644 | -12.5% (inactive) | 5.6% (inactive) | 104 | -50.5% (inactive) | 119 | -0.452 (inactive) | -5.2e-05 (inactive) | 0.00589 (inactive) | inactive | 19.9% (inactive) | 14.5% (inactive)
22 | O=C1c2oc3ccccc3c(=O)c2C(c2cccnc2)N1Cc1ccco1 (centres undefined) | 389 | -2.7% (inactive) | -2.7% (inactive) | 110 | -107% (inactive) | 111 | -0.48 (inactive) | -3.2e-05 (inactive) | 0.00687 (inactive) | inactive | -0.371% (inactive) | 8.46% (inactive)
23 | C=CCn1c(SCC(=O)Nc2ccc3c(c2)OCO3)nc2ccccc2c1=O | 388 | -0.4% (inactive) | 1.9% (inactive) | 96.8 | 37.8% (inactive) | 90.6 | -0.429 (inactive) | -3.8e-05 (inactive) | 0.00549 (inactive) | inactive | 15.8% (inactive) | 14.8% (inactive)
24 | Cc1cc(C)nc(SCc2ccc3nonc3c2)n1 | 634 | -4.3% (inactive) | -20.5% (inactive) | 114 | 12.3% (inactive) | 97.4 | -0.282 (inactive) | -1.3e-05 (inactive) | 0.00664 (inactive) | inactive; toxic | 8.18% (inactive) | 10.6% (inactive)
25 | O=C(Cc1nc2ccccc2s1)c1ccc(O)cc1O | 322 | 1.1% (inactive) | -15.5% (inactive) | 88.3 | -98.2% (inactive) | 124 | -0.391 (inactive) | -0.000109 (inactive) | 0.00457 (inactive) | inactive | -33.1% (inactive) | -88.7% (inactive)
26 | CC(NC(=O)NC12CC3CC(CC(C3)C1)C2)C1CCCO1 (centres undefined) | 356 | 2.9% (inactive) | 0.8% (inactive) | 80.4 | 1.7% (inactive) | 87.1 | -0.439 (inactive) | -2.2e-05 (inactive) | 0.00592 (inactive) | inactive | 15.3% (inactive) | 8.29% (inactive)
27 | CCOc1ccccc1C1N(c2ccc(F)cc2)C(=O)C2CCCN21 (centres undefined) | 465 | -0.3% (inactive) | -10.1% (inactive) | 103 | 45.7% (inactive) | 91.5 | -0.349 (inactive) | -4.9e-05 (inactive) | 0.00484 (inactive) | inactive | 13.2% (inactive) | 17.1% (inactive)
